# Screens deposited in PubChem BioAssay by several laboratories.
# UBC13 inh: UBC13 polyubiquitin chain formation inhibitors, primary screen, biochemical, TR-FRET, uHTS | actives 0.47% (n = 330,000) | inhibition, % at 20 µM | Ubiquitin-conjugating enzyme E2 N (Homo sapiens), P61088; in the data active = inhibition above about 45%, passing the limit was not always enough
# Target sequence (P61088 whole entry, looked up): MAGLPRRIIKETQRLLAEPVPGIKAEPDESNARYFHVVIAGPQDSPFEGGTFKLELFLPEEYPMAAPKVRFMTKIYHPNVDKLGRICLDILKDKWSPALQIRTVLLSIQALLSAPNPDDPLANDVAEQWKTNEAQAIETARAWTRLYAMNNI
# GSTO1 counter: inhibitors of recombinant GSTO1, primary screen, counter-screen for RBBP9 inhibitor project, biochemical, fluorescence polarization; Glutathione S-transferase omega-1 (Homo sapiens), P78417; activity-based probe fluorescence polarization; inhibition, % at 5.96 µM; actives 1.1% (n = 300,000);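 active = inhibition above the campaign mean inhibition plus 3 SD, cut at about 35% in these data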;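 note: 0% = GSTO1-1 with DMSO and 100% = wells lacking GSTO1-1 enzyme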
# Target sequence (P78417 whole entry, looked up): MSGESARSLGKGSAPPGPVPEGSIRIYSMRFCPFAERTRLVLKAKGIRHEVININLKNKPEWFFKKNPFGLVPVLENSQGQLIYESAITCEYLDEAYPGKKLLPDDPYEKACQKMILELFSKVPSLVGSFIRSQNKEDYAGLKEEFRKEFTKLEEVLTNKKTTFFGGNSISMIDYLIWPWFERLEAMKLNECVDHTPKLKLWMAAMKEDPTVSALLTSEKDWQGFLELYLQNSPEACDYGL
# PAD4 FP inh: human PAD4 inhibitors, primary screen, biochemical, fluorescence polarization, 1536-well format; Protein-arginine deiminase type-4 (Homo sapiens), Q9UM07; inhibition, % at 6.36 µM; recombinant PAD4, RCA probe fluorescence polarization; AID 485272, 2010; actives 0.41% (n = 330,000);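 active = percent inhibition above a cutoff equal to the mean of all tested compounds plus 3 SD, cut at about 15% in these data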;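 note: 0% = PAD4 with RCA probe and DMSO and 100% = probe without PAD4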
# UBC9 SUMO inh: inhibitors of in vitro SUMOylation cascade, primary screen, biochemical, HTRF, uHTS | SUMO-conjugating enzyme UBC9 (Homo sapiens), P63279 | actives 0.36% (n = 290,000) | HTRF SUMOylation assay, SAE1/SAE2 + UBC9 | inhibition, % at 35 µM; in the data active = inhibition above about 50%, passing the limit was not always enough
# Target sequence (P63279 whole entry, looked up): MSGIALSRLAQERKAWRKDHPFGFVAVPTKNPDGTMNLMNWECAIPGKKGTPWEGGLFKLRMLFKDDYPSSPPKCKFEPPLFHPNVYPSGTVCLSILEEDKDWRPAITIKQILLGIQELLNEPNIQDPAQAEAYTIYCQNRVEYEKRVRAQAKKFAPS
# Rin1-Abl PPI inh: inhibitors of Rin1-Abl protein binding, primary screen, biochemical, TR-FRET; Tyrosine-protein kinase ABL1 (Homo sapiens) + Ras and Rab interactor 1 (Homo sapiens), …; inhibition, % at 7.35 µM; actives 0.4% (n = 360,000); in the data active = inhibition above about 5%, passing the limit was not always enough
# Apaf1 inhib: inhibitors of human Apaf-1 apoptosome, primary screen, biochemical, DEVD-Rh110 fluorescence, uHTS. actives 0.71% (n = 330,000). reconstituted apoptosome caspase-3 activity. inhibition, % at 20 µM. Apoptotic protease-activating factor 1 (Homo sapiens), O14727; active = inhibition of at least 40% at 20 µM;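 note: plate controls were DMSO wells for no effect and DEVD-CHO caspase inhibitor wells for full effect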
#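 Material: cell-free apoptosome with Apaf-1, procaspase-3 and caspase-9; Buffer or medium: Hepes pH 7.5 with detergent and BSA; Reagent: cytochrome c trigger plus (Z-DEVD)2-Rh110 caspase-3 substrate; Times: compound with Apaf-1, dATP, procaspase-3 30 min, then 50 min reaction, room temperature; Technique: Rh110 fluorescence intensity.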
# GSTO1 confirm: GSTO1 inhibitor hit confirmation, counter-screen for RBBP9 inhibitor project, biochemical, fluorescence polarization, triplicate | actives 54% (n = 2,400) | recombinant GSTO1, probe fluorescence polarization | shares compounds with GSTO1 counter | inhibition, % at 5.96 µM;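 active = inhibition above the primary screen's cutoff, its mean inhibition plus 3 SD, cut at about 35% in these data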;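 note: loss of polarization as inhibitors block binding of rhodamine sulfonate ester activity probe; 0% = GSTO1 with DMSO and 100% = wells lacking GSTO1 enzyme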
# GSTO1 ABPP inh: inhibitors of purified human GSTO1, late-stage follow-up, biochemical, gel ABPP, SE-Rh probe, percent inhibition; shares compounds with GSTO1 counter; recombinant GSTO1, gel ABPP SE-Rh probe fluorescence; inhibition, % at 1 µM; actives 30% (n = 130);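 active = inhibition of the enzyme GSTO1 above about 75%, limit read from the data; inactive = inhibition below that limit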
# Numbers without * were called inactive; x = no result given. In the library only some 2.2% were active in any assay of this set; here they are far more common.
SMILES,UBC13 inh,GSTO1 counter,PAD4 FP inh,UBC9 SUMO inh,Rin1-Abl PPI inh,Apaf1 inhib,GSTO1 confirm,others
CCCCCCCCN1[C@@H](CC(=O)O)c2cc(C(F)(F)F)ccc2S1(=O)=O,-7,2,1,x,4,1,x,
COc1ccccc1OCCNC(=O)CCNS(=O)(=O)c1ccc(C)cc1,x,x,x,x,2,x,x,
CCOC(=O)c1ccccc1NC1c2ccccc2C(=O)N1c1ccc(C)cn1 (centres undefined),8,76*,0,-14,0,18,6,
COc1ccc2sc(-c3ccccc3OC)c(C#CC(C)(C)O)c2c1,12,x,3,x,0,5,x,
C/C(CCCO)=N/Nc1ccc([N+](=O)[O-])cc1[N+](=O)[O-],-43,7,-10,-3,-4,1,x,
CCCCCCn1c(=O)n2n(c1=O)C[C@]1(OC(=O)NC3CC3)CN(S(=O)(=O)c3ccc(C)cc3)C[C@]1(O)C2,x,x,x,x,0,x,x,
CCc1sc(C(=O)N2CCN(c3ccc(F)cc3)CC2)cc1C,2,1,-3,18,2,21,x,
O=C(CCl)N(Cc1ccccc1)c1ccccc1,2,93*,0,19,3,-3,96*,GSTO1 ABPP inh=36
O=C(CCCN1C(=O)/C(=C\c2cccc(Br)c2)SC1=S)Nc1ccc(C(=O)O)cc1,x,x,x,x,3,x,x,
CC1=CC2C(C3C=CC2(C)C(=O)C3(C)O)C(C)(O)C1=O (centres undefined),x,x,x,x,0,x,x,
CC1CCC(NC(=O)CNC(=O)Cc2cccc3ccccc23)CC1 (centres undefined),-10,3,-2,17,-1,7,x,
O=C(OCn1ncc(Cl)c(Cl)c1=O)c1ccc(F)cc1,2,44*,15,-56,x,18,29,
Cn1c2ccccc2c(=O)n2c(=O)c3ccccc3cc12,-7,78*,69*,x,x,98*,12,
COc1cc2c(cc1OC)C(c1ccccc1)N(C(=O)CCl)CC2 (centres undefined),9,88*,6,8,1,-1,96*,GSTO1 ABPP inh=75*
O=C(Cc1nc2ccccc2[nH]1)c1cccc([N+](=O)[O-])c1,-23,4,-6,13,-2,10,x,
[O-][N+]1=c2ccc(Nc3ccccc3)cc2=NC12CCCCC2,x,58*,6,79*,-13,x,35*,
Cn1c(C(=O)O)c(CC(=O)N2CCC(Cc3ccccc3)CC2)c2ccccc21,-21,42*,-3,14,2,9,9,
O=[N+]([O-])c1cc([N+](=O)[O-])c2cc3ccccc3nc2c1,-64,39*,-12,24,1,25,10,
Cc1cc(C)c(S(=O)(=O)NCc2cn3ccccc3n2)c(C)c1,3,39*,-1,6,1,-6,8,
O=C(CCl)Nc1ccc(-c2ccccc2)cc1,10,76*,5,5,3,-7,84*,
COc1cc(Cl)cc(CN2CCC(CCC(=O)NC3CC3)CC2)c1OC,1,-2,0,-9,0,1,x,
CC(C)CCn1c(=O)c2ccccc2n2c(CCl)nnc12,-8,81*,-2,15,-3,-12,95*,GSTO1 ABPP inh=81*
C[C@@H]1CN([C@H](C)CO)C(=O)c2cc(Br)cnc2O[C@H]1CN(C)C(=O)Nc1ccccc1F,x,x,x,x,0,x,x,
CC(C)c1ccc(S(=O)(=O)Nc2ccc(-n3cnnn3)cc2)cc1,-6,x,x,x,6,8,x,
CCCCCn1c(=O)c2ccccc2n2c(CCl)nnc12,0,84*,0,19,2,13,95*,GSTO1 ABPP inh=63
SMILES,UBC13 inh,GSTO1 counter,PAD4 FP inh,UBC9 SUMO inh,Rin1-Abl PPI inh,Apaf1 inhib,GSTO1 confirm,others
Cc1ccc2nc(NC(=O)CN3C(=O)NC4(CCCC4)C3=O)sc2c1,4,4,1,x,0,15,x,
Oc1ccc(CCNc2c3ccccc3nc3ccccc23)cc1O,0,48*,1,16,2,-4,5,
Cc1ccc(/C=C2\SC(=S)N(/N=C/c3cc([N+](=O)[O-])ccc3O)C2=O)o1,-29,50*,-1,x,-1,-14,43*,
CC(=O)Nc1ccc(Nc2cc(C)c3ccccc3n2)cc1,7,-3,-5,6,0,-8,x,
CC(C)C(=O)N(c1cc2sc(=O)oc2c2ccccc12)S(=O)(=O)c1cccs1,-9,85*,11,12,2,26,43*,
Cn1nccc1NC(=O)Nc1cccc([N+](=O)[O-])c1,4,-3,1,49,-1,-22,x,
N#C/C(N=Nc1ccccc1O)=N\Nc1ccccc1O,-257,87*,3,x,2,6,68*,
CC(C)(C)C(=O)C1=C(O)C(=O)N(Cc2ccccc2)C1c1ccccc1Cl (centres undefined),-10,1,-3,10,-7,0,x,
COc1ccccc1N(CC1CO1)S(=O)(=O)c1ccc(C)cc1 (centres undefined),5,75*,1,4,2,-12,83*,GSTO1 ABPP inh=41
O=C(CCl)NC1(C(F)(F)F)C(=O)Nc2c1c(=O)[nH]c(=O)n2-c1ccccc1 (centres undefined),0,67*,0,-2,-1,-6,71*,
CCOC(=O)C1=CCN(S(=O)(=O)c2ccc(Cl)cc2)C1c1ccccc1 (centres undefined),x,x,x,x,3,x,x,
CC(=O)C1=C(c2ccccc2)NC(=S)NC1c1ccc(O)c(O)c1 (centres undefined),-6,45*,0,-8,3,-2,7,
COC(=O)c1ccccc1NC(=O)COC(=O)CSc1nnc(N)s1,-3,45*,-5,9,-2,-9,32,
Cc1nnc(NC(=O)CN2CCN(Cc3ccccc3)CC2)s1,-1,46*,1,-4,2,9,18,
COc1ccc2[nH]cc(C(=O)CN3CC(C)CC(C)C3)c2c1 (centres undefined),9,2,0,2,2,1,x,
CCc1cc[n+](-c2nc3ccccc3nc2C(=C=[N-])C#N)cc1,-83,63*,0,4,-12,4,32,
